hERG protect – hERG (human) protection from proarrhythmic block; activation (rescue from dofetilide block), less the hit threshold, % at 10 µM; AID 1511; CHO-hERG, FluxOR thallium flux, dofetilide IC70 present; 0.51% of 310,000 active;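 active = activation above the mean of controls blocked by dofetilide plus 5 SD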;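 note: thallium influx through hERG after potassium depolarization seen as dye fluorescence rise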
Kir21 inh – inhibitors of mouse Kir2.1 inward-rectifier potassium channel. P35561. HEK293-Kir2.1, FluxOR thallium flux fluorescence; hits give low values. B-score at 10 µM. 0.85% of 310,000 active. AID 1672;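 active = fluorescence ratio B-score at or below minus 3 SD of library scores, with starting-brightness B-score within 2 SD, cut at about -4.2 in these data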;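 note: channel flux triggered by added potassium and thallium sulfate stimulus; B-score of peak minus minimum fluorescence over baseline after thallium stimulus; more negative B-score means stronger Kir2.1 block with less thallium influx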
KCNQ1 pot – potentiates or activates the human KCNQ1 potassium channel; P51787; CHO-K1 KCNQ1, thallium flux FluxOR fluorescence; hits give high values; B-score at 10 µM; 0.35% of 310,000 active; AID 2648;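 active = fluorescence ratio B-score, a plate-corrected score, at least three library SD, with initial intensity B-score within 5 SD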
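Material: CHO-K1 cells stably expressing KCNQ1. Medium: assay buffer for compound exposure, DMSO matched across wells. Reagent: K+/Tl+ depolarizing stimulus. Compound dosing: single-concentration screen. Times: 37 °C overnight plating, 90-min dark dye load, 20-min compound pretreatment. Technique: FluxOR Tl+ flux fluorescence.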
KCNK9 block – inhibitors of human KCNK9 two-pore domain potassium channel; Q9NPC2; HEK293 KCNK9, FluxOR thallium flux fluorescence; hits give low values; B-score at 10 µM; 1.2% of 310,000 active; AID 488922;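 active = ratio B-score over 3 SD below the library mean, with starting fluorescence within 5 SD of its mean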;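 note: negative B-score means less thallium flux so channel inhibition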
KCNQ1 inh – inhibitors of human KCNQ1 potassium channel; P51787; CHO-K1 KCNQ1, FluxOR thallium flux fluorescence; hits give high values; B-score at 10 µM; 1.3% of 310,000 active;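 active = compounds whose thallium flux B-score, printed positive for inhibition, exceeds three library SD while starting fluorescence stays within three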;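 note: channel opened by potassium depolarization with thallium stimulus after 20 min compound exposure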
KCNK3 inh – human KCNK3 channel inhibition, primary screen; O14649; 0.84% of 340,000 active; B-score at 10 µM; CHO-KCNK3 thallium flux, FluxOR fluorescence; hits give low values;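 active = B-score under library mean minus 4 SD, starting fluorescence ratio at most library mean plus 5 SD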;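 note: more negative B-score means stronger inhibition of thallium flux through KCNK3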
KCNK3 confirm – confirmation of human KCNK3 two-pore domain potassium channel inhibitors. shares compounds with KCNK3 inh. ratio percent of control, % at 10 µM. 99% of 2,400 active. CHO-KCNK3 thallium flux, FluxOR fluorescence; 0% buffer, 100% carvedilol maximal block. AID 651638;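 active = ratio percent of control, averaged over triplicates, above buffer control mean plus 5 SD, cut at about 64% in these data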;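 note: ratio is the fluorescence rise from min to max over baseline after thallium stimulus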
KCNK3 uninduced – activity in cells without induced KCNK3 expression | shares compounds with KCNK3 inh | non-induced KCNK3 parental cells, FluxOR thallium flux; hits give low values | thallium flux ratio (lower = more inhibition) at 10 µM | 40% of 2,400 active;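 active = thallium flux ratio, averaged over three wells, more than 5 SD below the buffer control mean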;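 note: host cells are CHO cells without KCNK3 induction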
Large screens that a line does not name were inactive (follow-up assays come after a bar, where shown). Only some compounds are listed: those with a hit (about 3.8% of all), similar ones and a draw of the others.

Cc1cnccc1CN(C)Cc1cn(C)nc1-c1ccc(Oc2ccccc2)cc1	KCNK3 inh -10.1 | KCNK3 confirm 118.0 | KCNK3 uninduced 0.155
O=C(CNCCc1ccccc1)N1CCc2ccccc2C1	none
CC(C)OCCCNc1nc(Cl)nc2c1cnn2C	none (no result: hERG protect, Kir21 inh, KCNQ1 pot, KCNK9 block, KCNQ1 inh)
COc1cccc2cc(C(C)N(CCCN3CCOCC3)C(=S)Nc3ccc(C)c(C)c3)oc12 (stereo not given)	KCNK3 inh -9.26 | KCNK3 confirm 89.0 | KCNK3 uninduced inactive
CCOC(=O)C1CCCCN1C(=O)/C(=C/c1ccc(OC)cc1)c1ccc(OC)c(OC)c1 (stereo not given)	none (no result: hERG protect, Kir21 inh, KCNQ1 pot, KCNK9 block, KCNQ1 inh)
S=C(NCc1ccco1)N1CCN(C(c2ccccc2)c2ccccc2)CC1	KCNK9 block -7.8, KCNK3 inh -12 | KCNK3 confirm 135 | KCNK3 uninduced 0.15
Cc1cccc(NC(=O)/C(C#N)=C\c2ccc(C(=O)O)cc2)c1	none
CC(=O)N1c2ccc(S(=O)(=O)N3CCCCC3)cc2CC1C(=O)Nc1cccc(C)c1 (stereo not given)	KCNK3 inh -11 | KCNK3 confirm 95 | KCNK3 uninduced inactive
O=c1c2cc(Cl)ccc2nc(-c2ccccc2Cl)n1O	none
Cc1ccccc1Cn1nc(C)c(NC(=O)c2sc3ccccc3c2Cl)c1C	KCNK3 inh -8.97 | KCNK3 confirm 149.0 | KCNK3 uninduced 0.105
Cc1ccc(OCc2cnc(Cl)s2)c(C)c1	none
CCOC(=O)/C(C#N)=C\c1ccc(OCC(=O)Nc2ccc(C)cc2C)c(OC)c1	none
CCOC(=O)C1CCCN(Cc2ccc(OC)c(OCc3ccccc3)c2)C1 (stereo not given)	none
O=c1c2ccccc2nnn1Cc1ccc(F)cc1	none
Cc1ccc(Cn2ccc(NC(=O)c3noc4c3CCc3ccccc3-4)n2)cc1	none
S=C(c1ccc(-c2cc(Cl)ccc2Cl)o1)N1CCOCC1	KCNK3 inh -8.9 | KCNK3 confirm 126 | KCNK3 uninduced 0.14
c1ccc(CNc2ncnc3scc(-c4cccs4)c23)nc1	KCNK3 inh -11.2 | KCNK3 confirm 118.3 | KCNK3 uninduced inactive
Cc1cccc(C(=O)O/N=C(\c2ccccc2)c2cccnc2)c1	KCNK3 inh -8.89 | KCNK3 confirm 102.3 | KCNK3 uninduced inactive
Cc1ccc(S(=O)(=O)NN2Cc3ccccc3C2=N)cc1	none
COCC(C)NC(=O)c1cc2cccc([N+](=O)[O-])c2[nH]1 (stereo not given)	none
Cc1ccc(S(=O)(=O)Nc2ccc(N(C)S(=O)(=O)c3ccc(C)cc3)cc2)cc1	KCNK9 block -7.02 | KCNK3 confirm 85.7 | KCNK3 uninduced inactive
Cc1cc(Cl)ccc1OCC(=O)N(Cc1cccs1)C1CCS(=O)(=O)C1 (stereo not given)	KCNK3 inh -9.9 | KCNK3 confirm 59 | KCNK3 uninduced 0.16
O=C(c1ccc(-c2ccccc2)cc1)N1CCN(c2ccccc2F)CC1	KCNK3 inh -9.15 | KCNK3 confirm 108.0 | KCNK3 uninduced inactive
CC(=O)C1=C(Nc2ccccc2)CC(C)(O)C(C(C)=O)C1c1ccccc1 (stereo not given)	KCNK3 inh -12 | KCNK3 confirm 52 | KCNK3 uninduced inactive
Cc1nn(Cc2ccc(Cl)cc2)c(C)c1NC(=O)c1noc2c1CCc1ccccc1-2	KCNK3 inh -8.75 | KCNK3 confirm 117.0 | KCNK3 uninduced inactive
O=C(NC1CCN(C(=O)N2c3ccccc3Sc3ccccc32)CC1)c1ccccc1F	KCNK3 inh -11 | KCNK3 confirm 89 | KCNK3 uninduced inactive
Cc1ccc(NC(=O)c2cc3ccccc3oc2=N)cc1	none
N#CCc1nn(Cc2ccc(F)cc2)c(=O)c2ccccc12	KCNK3 inh -9 | KCNK3 confirm 94 | KCNK3 uninduced inactive
COc1ccc(Oc2nc(-c3ccccc3)ncc2C(=O)O)cc1	none
CCn1c(SCC(=O)Nc2cccc(F)c2)nc2c(c1=O)SC(C)C2 (stereo not given)	KCNK3 inh -8.86 | KCNK3 confirm 88.0 | KCNK3 uninduced inactive
Cc1cc(N/N=C/c2ccc3c(c2)OCO3)nc2ccccc12	KCNK3 inh -10.7 | KCNK3 confirm 113.0 | KCNK3 uninduced inactive
Cc1ccc(C(=O)N/C(=C\c2ccccc2)C(=O)NCc2cccnc2)cc1	none
O=C(CCN1c2ccccc2Sc2ccccc21)OCc1nnc(-c2ccccc2)o1	KCNK3 inh -9.5 | KCNK3 confirm 73 | KCNK3 uninduced inactive
O=C(NCc1ccccc1)c1cccc(COc2ccccc2Cl)c1	KCNQ1 inh 6, KCNK3 inh -12 | KCNK3 confirm 112 | KCNK3 uninduced inactive
CCn1c(SCC(=O)NC(C)c2ccccc2)nc2ccccc21 (stereo not given)	none
Cc1[nH]n2c(=O)cc(C(C)C)nc2c1-c1ccccc1	none
COc1ccc(NC(=O)CN(C)C(=O)CNC(=O)c2ccc(C)s2)cc1	none
CCC(C(=O)NCCc1ccc(C)cc1)n1nc(C)c2c(C)n(-c3ccccc3)nc2c1=O (stereo not given)	KCNK3 inh -9.4 | KCNK3 confirm 99 | KCNK3 uninduced inactive
COc1ccc(-c2csc3ncnc(N4CCN(c5ccccc5[N+](=O)[O-])CC4)c23)cc1	KCNQ1 inh 8, KCNK3 inh -8.74 | KCNK3 confirm 96.7 | KCNK3 uninduced inactive
CCN(CC)C(=O)[C@H]1C[C@H](CC(=O)NCCN2CCOCC2)C(=O)N2CCc3c([nH]c4cc(CCC(=O)N(C)C)ccc34)[C@]12C	none (no result: hERG protect, Kir21 inh, KCNQ1 pot, KCNK9 block, KCNQ1 inh)
CCCc1cc(C(=O)Nc2cc(OC)ccc2OC)cs1	KCNK3 inh -10 | KCNK3 confirm 130 | KCNK3 uninduced 0.15
Oc1ccccc1CN(Cc1ccco1)CC(O)COCc1ccc(Cl)cc1 (stereo not given)	none
COc1ccc2nc(SCC(=O)Nc3ccc4[nH]c(=O)[nH]c4c3)[nH]c2c1	none (no result: hERG protect, Kir21 inh, KCNQ1 pot, KCNK9 block, KCNQ1 inh)
Cc1cc(SCC(=O)N/N=C/c2ccc(O)cc2O)nc2ccccc12	KCNK3 inh -12 | KCNK3 confirm 147 | KCNK3 uninduced 0.1
C=CCC1C=C(Cc2ccccc2)CC(CC=C)N1 (stereo not given)	none
CCn1c2ccccc2c2cc(NC(=O)c3cc(C)on3)ccc21	KCNK3 inh -10 | KCNK3 confirm 123 | KCNK3 uninduced 0.16
CCOc1cc(/C=N/NC(=O)CN2CCOCC2)ccc1OCc1ccc(Cl)cc1	KCNK3 inh -11 | KCNK3 confirm inactive | KCNK3 uninduced inactive
C[C@H](CO)N1C[C@H](C)[C@@H](CN(C)C(=O)NC2CCCCC2)Oc2c(NC(=O)Cc3ccccc3)cccc2C1=O	none (no result: hERG protect, Kir21 inh, KCNQ1 pot, KCNK9 block, KCNQ1 inh)
O=c1oc2c(CN3CCN(CCO)CC3)c(O)ccc2cc1-c1ccccn1	none
O=C(Cn1c(=O)n(Cc2ccco2)c(=O)c2ccccc21)Nc1cccc(Cl)c1	KCNK3 inh -14 | KCNK3 confirm 97.7 | KCNK3 uninduced inactive
COc1ccc(CCC(=O)N(C)CC(=O)Nc2ccc(Cl)c(C(F)(F)F)c2)cc1	none
